Experimental data of several laboratories.
Each line is one published result; the experiments were not run side by side.
Organism: Clostridioides difficile
Effect on: microbial growth

SMILES	method	strain	time	MIC
O=C(NCc1nc(-c2ccc(Br)cc2)c[nH]1)Nc1nc2ccc(OC(F)(F)F)cc2s1	broth dilution	R20291	24 h	12.5 to 25 µg/mL
Oc1cc(-c2nc(-c3ccc(Oc4ccc(C(F)(F)F)cc4)cc3)no2)cc(F)c1O	broth dilution	ATCC43255	48 h	128 µg/mL
Cc1ncc([N+](=O)[O-])n1CCO	broth dilution	630	–	> 0.5 µg/mL
N#Cc1ccc(Oc2ccc(-c3noc(-c4ccc(O)cc4)n3)cc2)cc1	broth dilution	ATCC43255	48 h	8 to 128 µg/mL
O=C(O)Cc1ccc(Oc2ccc(-c3noc(-c4ccc(O)cc4)n3)cc2)cc1	broth dilution	–	48 h	50 µg/mL
O=C(Nc1ncc([N+](=O)[O-])s1)C1CCCCC1	agar dilution	VPI10463	18 h	5.9 µM
Cl.NCCCc1ccc(Oc2ccc(-c3noc(-c4ccc(O)cc4)n3)cc2)cc1	broth dilution	–	48 h	2 µg/mL
O=C(NCc1nc(-c2ccc(Br)cc2)c[nH]1)[C@H]1CSC(c2ccccn2)=N1	broth dilution	R20291	24 h	> 50 µg/mL
Oc1ccc(Oc2ccc(-c3noc(-c4ccc(O)cc4)n3)cc2)cc1	broth dilution	ATCC43255	48 h	8 to 128 µg/mL
COCCNc1ccc(-c2nc(-c3ccc(Oc4ccccc4)cc3)no2)cc1	broth dilution	–	48 h	8 µg/mL
